Assay results reported in ChEMBL document CHEMBL1208682, “New quinoline derivatives: synthesis and investigation of antibacterial and antituberculosis properties” (2010).
Values after ≈ are worked out from the molar mass of the structure shown.

Assays:
Format in all cases: functional
[1] = tested on: Mycobacterium tuberculosis; assay: Antituberculosis activity against Mycobacterium tuberculosis at MIC concentration after 7 days using resazurin dye by broth microdilution assay
Summary of the method: (§1)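 M. tuberculosis H37Rv grown in Middlebrook 7H9 with 10% OADC and 0.5% glycerol, adjusted to McFarland 1.0. Compounds were dissolved in DMF as stocks and tested at final levels of 1.56, 3.12, 6.25, 12.5, 25 and 50 in 96-well REMA. Controls were DMF-only, growth, rifampicin and isoniazid. After 7 days at 37 °C, 0.01% resazurin was added for 24 h and the colour change read.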

Pseudomonas aeruginosa = assay: Antibacterial activity against Pseudomonas aeruginosa ATCC 27853 after 3 to 4 days by serial plate dilution method; details: for MIC: Pseudomonas aeruginosa, ATCC 27853
[2] = tested on: Mycobacterium tuberculosis; assay: Antituberculosis activity against Mycobacterium tuberculosis H37Rv ATCC 27294 after 7 days using resazurin dye by broth microdilution assay; details: H37Rv ATCC 27294, 168 h; summary of the method: as §1
Staphylococcus aureus = assay: Antibacterial activity against Staphylococcus aureus ATCC 25923 after 3 to 4 days by serial plate dilution method; details: for MIC: Staphylococcus aureus, ATCC 25923
Escherichia coli = assay: Antibacterial activity against Escherichia coli ATCC 25922 after 3 to 4 days by serial plate dilution method; details: for MIC: Escherichia coli, ATCC 25922
Klebsiella pneumoniae = assay: Antibacterial activity against recultured Klebsiella pneumoniae after 3 to 4 days by serial plate dilution method; details: for MIC: Klebsiella pneumoniae
[3] = tested on: Mycobacterium tuberculosis; assay: Antituberculosis activity against Mycobacterium tuberculosis; summary of the method: as §1

Structure (SMILES) | inhibition (INH) [1] [%] | diameter of the inhibition zone (DIZ) (Pseudomonas aeruginosa) [mm] | MIC (Pseudomonas aeruginosa) [µg/mL] | MIC [2] [µM] | diameter of the inhibition zone (DIZ) (Staphylococcus aureus) [mm] | MIC (Staphylococcus aureus) [µg/mL] | diameter of the inhibition zone (DIZ) (Escherichia coli) [mm] | MIC (Escherichia coli) [µg/mL] | diameter of the inhibition zone (DIZ) (Klebsiella pneumoniae) [mm] | MIC (Klebsiella pneumoniae) [µg/mL] | MIC [3] [µg/mL]
FC(F)(F)c1cc(N/N=C/C2CCCCC2)c2cccc(C(F)(F)F)c2n1 | 95 | 23 | 6.25 (≈ 16.1 µM) | 6.25 (≈ 2.43 µg/mL) | 24 | 6.25 (≈ 16.1 µM) | 25 | 6.25 (≈ 16.1 µM) | 19 | 6.25 (≈ 16.1 µM) | 
Cn1cccc1/C=N/Nc1cc(C(F)(F)F)nc2c(C(F)(F)F)cccc12 | <90 | 24 | 6.25 (≈ 16.2 µM) | 12.5 (≈ 4.83 µg/mL) | 22 | 6.25 (≈ 16.2 µM) | 20 | 6.25 (≈ 16.2 µM) | 21 | 6.25 (≈ 16.2 µM) | 
Cn1nnc2cc(/C=N/Nc3cc(C(F)(F)F)nc4c(C(F)(F)F)cccc34)ccc21 | <90 | 24 | 6.25 (≈ 14.3 µM) | 12.5 (≈ 5.48 µg/mL) | 22 | 6.25 (≈ 14.3 µM) | 20 | 6.25 (≈ 14.3 µM) | 21 | 6.25 (≈ 14.3 µM) | 
Cc1cccc2c(/C=N/Nc3cc(C(F)(F)F)nc4c(C(F)(F)F)cccc34)c[nH]c12 | 95 | 24 | 6.25 (≈ 14.3 µM) | 6.25 (≈ 2.73 µg/mL) | 24 | 6.25 (≈ 14.3 µM) | 27 | 6.25 (≈ 14.3 µM) | 19 | 6.25 (≈ 14.3 µM) | 
COc1ccccc1NC(=O)NNc1cc(C(F)(F)F)nc2c(C(F)(F)F)cccc12 | <90 | 22 | 6.25 (≈ 14.1 µM) | 12.5 (≈ 5.55 µg/mL) | 21 | 6.25 (≈ 14.1 µM) | 24 | 6.25 (≈ 14.1 µM) | 18 | 6.25 (≈ 14.1 µM) | 
Cc1nc[nH]c1/C=N/Nc1cc(C(F)(F)F)nc2c(C(F)(F)F)cccc12 | 99 | 25 | 6.25 (≈ 16.1 µM) | 3.12 (≈ 1.21 µg/mL) | 24 | 6.25 (≈ 16.1 µM) | 26 | 6.25 (≈ 16.1 µM) | 22 | 6.25 (≈ 16.1 µM) | 
CCCCCCC/C=N/Nc1cc(C(F)(F)F)nc2c(C(F)(F)F)cccc12 | 95 | 14 | 12.5 (≈ 30.8 µM) | 6.25 (≈ 2.53 µg/mL) | 12 | 12.5 (≈ 30.8 µM) | 24 | 6.25 (≈ 15.4 µM) | 12 | 12.5 (≈ 30.8 µM) | 
FC(F)(F)Oc1cccc(/C=N/Nc2cc(C(F)(F)F)nc3c(C(F)(F)F)cccc23)c1 | <90 | 26 | 6.25 (≈ 13.4 µM) | 12.5 (≈ 5.84 µg/mL) | 21 | 6.25 (≈ 13.4 µM) | 24 | 6.25 (≈ 13.4 µM) | 20 | 6.25 (≈ 13.4 µM) | 
FC(F)(F)c1cc(N/N=C/c2cccnc2)c2cccc(C(F)(F)F)c2n1 | <90 | 25 | 6.25 (≈ 16.3 µM) | 12.5 (≈ 4.8 µg/mL) | 22 | 6.25 (≈ 16.3 µM) | 24 | 6.25 (≈ 16.3 µM) | 20 | 6.25 (≈ 16.3 µM) | 
Cc1cc(C)cc(NC(=O)NNc2cc(C(F)(F)F)nc3c(C(F)(F)F)cccc23)c1 | 95 | 24 | 6.25 (≈ 14.1 µM) | 6.25 (≈ 2.76 µg/mL) | 23 | 6.25 (≈ 14.1 µM) | 20 | 6.25 (≈ 14.1 µM) | 22 | 6.25 (≈ 14.1 µM) | 
COc1ccc(/C=N/Nc2cc(C(F)(F)F)nc3c(C(F)(F)F)cccc23)cc1O | <90 | 15 | 12.5 (≈ 29.1 µM) | 12.5 (≈ 5.37 µg/mL) | 14 | 12.5 (≈ 29.1 µM) | 13 | 12.5 (≈ 29.1 µM) | 12 | 12.5 (≈ 29.1 µM) | 
COc1ccc(/C=N/Nc2cc(C(F)(F)F)nc3c(C(F)(F)F)cccc23)c(F)c1 | 95 | 24 | 6.25 (≈ 14.5 µM) | 6.25 (≈ 2.7 µg/mL) | 23 | 6.25 (≈ 14.5 µM) | 25 | 6.25 (≈ 14.5 µM) | 22 | 6.25 (≈ 14.5 µM) | 
O=C(NNc1cc(C(F)(F)F)nc2c(C(F)(F)F)cccc12)Nc1ccc(F)cc1 | <90 | 14 | 12.5 (≈ 28.9 µM) | 12.5 (≈ 5.4 µg/mL) | 10 | 12.5 (≈ 28.9 µM) | 10 | 12.5 (≈ 28.9 µM) | <10 | 50 (≈ 116 µM) | 
OC(c1cc(C(F)(F)F)nc2c(C(F)(F)F)cccc12)C1CCCCN1 (stereo unspecified) [MEFLOQUINE] |  |  |  |  |  |  |  |  |  |  | 25 (≈ 66.1 µM)
